Results on 5 compounds are retold here after ChEMBL document CHEMBL4725486, “Effects of C-Terminal B-Chain Modifications in a Relaxin 3 Agonist Analogue” (ACS Med Chem Lett, 2020).

In general, Ki refers to a measure of affinity in units of concentration, obtained from inhibition or displacement. A higher Ki goes with a looser hold on the target. As a reminder, the EC50 is the concentration needed to bring the measured effect to its halfway point.

Molecules are shown by their SMILES.

Assay [1] has as its target T1, Relaxin-3 receptor 1 (Homo sapiens, UniProt Q9NSD7).
T1 sequence (Q9NSD7 whole entry): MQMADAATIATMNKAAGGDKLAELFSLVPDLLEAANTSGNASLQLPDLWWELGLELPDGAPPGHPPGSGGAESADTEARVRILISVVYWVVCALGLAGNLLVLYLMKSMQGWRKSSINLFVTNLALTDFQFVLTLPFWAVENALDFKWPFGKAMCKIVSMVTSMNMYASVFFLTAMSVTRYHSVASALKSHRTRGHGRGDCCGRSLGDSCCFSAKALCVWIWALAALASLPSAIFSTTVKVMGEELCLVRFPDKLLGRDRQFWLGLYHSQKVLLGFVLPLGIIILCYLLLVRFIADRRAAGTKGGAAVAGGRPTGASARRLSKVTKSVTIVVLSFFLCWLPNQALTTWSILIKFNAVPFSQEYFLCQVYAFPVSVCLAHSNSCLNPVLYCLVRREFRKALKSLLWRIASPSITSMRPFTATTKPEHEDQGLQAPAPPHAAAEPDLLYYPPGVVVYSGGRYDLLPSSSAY
Briefly: Displacement of Eu-labeled H3B1-22R from RXFP3 (unknown origin) stably expressed in CHO-K1 cells by competition binding assay. The assay is classed as cell-based. In short, it runs like this: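 Competition binding used europium-labeled H3 B1-22R as the labeled ligand on CHO-RXFP3 cells, with peptides as competitors. pKi values were pooled from 3–4 independent experiments.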

Assay [2] addresses Relaxin-3 receptor 2 (Homo sapiens, UniProt Q8TDU9). Briefly: Agonist activity at RXFP4 (unknown origin) stably expressed in CHO cells co-transfected with pCRE assessed as inhibition of forskolin-induced cAMP accumulation measured after 6 hrs by beta-galactosidase reporter gene assay. The assay is classed as functional, cell-based. A digest of the protocol: (§1)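 Cells were CHO lines expressing RXFP3 or RXFP4, which couple to Gi/o. Agonist action was read as inhibition of forskolin-stimulated cAMP in a reporter gene assay after 6 h stimulation. pEC50 values were pooled from 3–4 independent experiments.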
Background: Cyclic AMP is a second messenger, typically raised through Gs and lowered through Gi signalling.

Assay [3] addresses T1, Relaxin-3 receptor 1. As to the kind of experiment: Agonist activity at RXFP3 (unknown origin) stably expressed in CHO-K1 cells co-transfected with pCRE assessed as inhibition of forskolin-induced cAMP accumulation measured after 6 hrs by beta-galactosidase reporter gene assay. It is filed as functional, cell-based. In short, it runs like this: as §1

Sequence of Relaxin-3 receptor 2 (Q8TDU9 whole entry): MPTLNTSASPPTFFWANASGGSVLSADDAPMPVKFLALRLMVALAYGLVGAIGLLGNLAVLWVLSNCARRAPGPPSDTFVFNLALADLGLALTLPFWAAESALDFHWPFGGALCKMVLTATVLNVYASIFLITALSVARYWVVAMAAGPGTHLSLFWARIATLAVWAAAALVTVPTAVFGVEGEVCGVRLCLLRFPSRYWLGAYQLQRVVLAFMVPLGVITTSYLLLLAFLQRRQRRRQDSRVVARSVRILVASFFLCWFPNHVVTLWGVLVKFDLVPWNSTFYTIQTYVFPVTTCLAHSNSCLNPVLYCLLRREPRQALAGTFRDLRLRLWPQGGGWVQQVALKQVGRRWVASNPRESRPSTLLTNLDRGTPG

`CC[C@H](C)[C@@H]1NC(=O)[C@H](CCC(=O)O)NC(=O)[C@H](CO)NC(=O)[C@H](CCCCN)NC(=O)[C@H](CO)NC(=O)[C@H](C)NC(=O)CNC(=O)[C@H](Cc2c[nH]c3ccccc23)NC(=O)[C@H](CCCCN)NC(=O)[C@@H](N)CSSC[C@@H](C(=O)NCC(=O)NCC(=O)N[C@@H](CO)C(=O)N[C@@H](CCCNC(=N)N)C(=O)N[C@@H](Cc2c[nH]c3ccccc23)C(=O)O)NC(=O)[C@H]([C@@H](C)O)NC(=O)[C@H](Cc2ccccc2)NC(=O)[C@H]([C@@H](C)CC)NC(=O)[C@H](C(C)C)NC(=O)[C@H](CCCNC(=N)N)NC(=O)[C@H]([C@@H](C)CC)NC(=O)[C@H](Cc2ccccc2)NC(=O)[C@H](CCC(=O)O)NC(=O)[C@H](CCCNC(=N)N)NC(=O)CNC(=O)[C@@H](NC(=O)[C@H](CC(C)C)NC(=O)[C@H](CCCNC(=N)N)NC(=O)[C@@H](NC(=O)CNC(=O)[C@H](Cc2ccc(O)cc2)NC(=O)[C@@H]2CCCN2C(=O)[C@H](C)NC(=O)[C@H](C)NC(=O)[C@H](CCCNC(=N)N)N[C@@H](Cc2c[nH]c3ccccc23)C(=O)O)C(C)C)CSSC[C@@H](C(=O)O)NC(=O)[C@H](CC(C)C)NC(=O)[C@H](CO)NC(=O)[C@H](CO)NC1=O`: the Ki in assay [1] was 45.7 nM. In addition, the EC50 is 6.92 nM in assay [2] and 6.17 nM in assay [3].

Consider `CC[C@H](C)[C@@H]1NC(=O)[C@H](CCC(=O)O)NC(=O)[C@H](CO)NC(=O)[C@H](CCCCN)NC(=O)[C@H](CO)NC(=O)[C@H](C)NC(=O)CNC(=O)[C@H](Cc2c[nH]c3ccccc23)NC(=O)[C@H](CCCCN)NC(=O)[C@@H](N)CSSC[C@@H](C(=O)NCC(=O)NCC(=O)N[C@@H](CO)C(=O)N[C@@H](CCCNC(=N)N)C(=O)N[C@@H](Cc2c[nH]c3ccccc23)C(=O)O)NC(=O)[C@H]([C@@H](C)O)NC(=O)[C@H](Cc2ccccc2)NC(=O)[C@H]([C@@H](C)CC)NC(=O)[C@H](C(C)C)NC(=O)[C@H](CCCNC(=N)N)NC(=O)[C@H]([C@@H](C)CC)NC(=O)[C@H](Cc2ccccc2)NC(=O)[C@H](CCC(=O)O)NC(=O)[C@H](CCCNC(=N)N)NC(=O)CNC(=O)[C@@H](NC(=O)[C@H](CC(C)C)NC(=O)[C@H](CCCNC(=N)N)NC(=O)[C@@H](NC(=O)CNC(=O)[C@H](Cc2ccc(O)cc2)NC(=O)[C@@H]2CCCN2C(=O)[C@H](C)NC(=O)[C@H](C)NC(=O)[C@H](CCCNC(=N)N)N[C@H](COC(N)=O)Cc2c[nH]c3ccccc23)C(C)C)CSSC[C@@H](C(=O)O)NC(=O)[C@H](CC(C)C)NC(=O)[C@H](CO)NC(=O)[C@H](CO)NC1=O`, for which, in assay [1], the Ki was 110 nM. Besides, the EC50 was 19.5 nM in assay [2] and 6.17 nM in assay [3].

In assay [1], `CC[C@H](C)[C@@H]1NC(=O)[C@H](CCC(=O)O)NC(=O)[C@H](CO)NC(=O)[C@H](CCCCN)NC(=O)[C@H](CO)NC(=O)[C@H](C)NC(=O)CNC(=O)[C@H](Cc2c[nH]c3ccccc23)NC(=O)[C@H](CCCCN)NC(=O)[C@@H](N)CSSC[C@@H](C(=O)NCC(=O)NCC(=O)N[C@@H](CO)C(=O)N[C@@H](CCCNC(=N)N)C(=O)N[C@@H](Cc2c[nH]c3ccccc23)C(=O)O)NC(=O)[C@H]([C@@H](C)O)NC(=O)[C@H](Cc2ccccc2)NC(=O)[C@H]([C@@H](C)CC)NC(=O)[C@H](C(C)C)NC(=O)[C@H](CCCNC(=N)N)NC(=O)[C@H]([C@@H](C)CC)NC(=O)[C@H](Cc2ccccc2)NC(=O)[C@H](CCC(=O)O)NC(=O)[C@H](CCCNC(=N)N)NC(=O)CNC(=O)[C@@H](NC(=O)[C@H](CC(C)C)NC(=O)[C@H](CCCNC(=N)N)NC(=O)[C@@H](NC(=O)CNC(=O)[C@H](Cc2ccc(O)cc2)NC(=O)[C@@H]2CCCN2C(=O)[C@H](C)NC(=O)[C@H](C)NC(=O)[C@H](CCCNC(=N)N)N[C@H](CO)Cc2c[nH]c3ccccc23)C(C)C)CSSC[C@@H](C(=O)O)NC(=O)[C@H](CC(C)C)NC(=O)[C@H](CO)NC(=O)[C@H](CO)NC1=O` showed a Ki of 331 nM. The figures for the EC50 in assay [2] and in assay [3] were 282 nM and 13.2 nM, respectively.

With `CC[C@H](C)[C@@H]1NC(=O)[C@H](CCC(=O)O)NC(=O)[C@H](CO)NC(=O)[C@H](CCCCN)NC(=O)[C@H](CO)NC(=O)[C@H](C)NC(=O)CNC(=O)[C@H](Cc2c[nH]c3ccccc23)NC(=O)[C@H](CCCCN)NC(=O)[C@@H](N)CSSC[C@@H](C(=O)NCC(=O)NCC(=O)N[C@@H](CO)C(=O)N[C@@H](CCCNC(=N)N)C(=O)N[C@@H](Cc2c[nH]c3ccccc23)C(=O)O)NC(=O)[C@H]([C@@H](C)O)NC(=O)[C@H](Cc2ccccc2)NC(=O)[C@H]([C@@H](C)CC)NC(=O)[C@H](C(C)C)NC(=O)[C@H](CCCNC(=N)N)NC(=O)[C@H]([C@@H](C)CC)NC(=O)[C@H](Cc2ccccc2)NC(=O)[C@H](CCC(=O)O)NC(=O)[C@H](CCCNC(=N)N)NC(=O)CNC(=O)[C@@H](NC(=O)[C@H](CC(C)C)NC(=O)[C@H](CCCNC(=N)N)NC(=O)[C@@H](NC(=O)CNC(=O)[C@H](Cc2ccc(O)cc2)NC(=O)[C@@H]2CCCN2C(=O)[C@H](C)NC(=O)[C@H](C)NC(=O)[C@H](CCCNC(=N)N)N[C@@H](Cc2c[nH]c3ccccc23)C(=O)OC[C@H](NC(C)=O)C(N)=O)C(C)C)CSSC[C@@H](C(=O)O)NC(=O)[C@H](CC(C)C)NC(=O)[C@H](CO)NC(=O)[C@H](CO)NC1=O`, in assay [1], the affinity corresponds to a Ki of 186 nM. For the same compound, the EC50 in assay [2] is 7.08 nM; in assay [3], 4.37 nM.

In assay [1], `CC[C@H](C)[C@@H]1NC(=O)[C@H](CCC(=O)O)NC(=O)[C@H](CO)NC(=O)[C@H](CCCCN)NC(=O)[C@H](CO)NC(=O)[C@H](C)NC(=O)CNC(=O)[C@H](Cc2c[nH]c3ccccc23)NC(=O)[C@H](CCCCN)NC(=O)[C@@H](N)CSSC[C@@H](C(=O)NCC(=O)NCC(=O)N[C@@H](CO)C(=O)N[C@@H](CCCNC(=N)N)C(=O)N[C@@H](Cc2c[nH]c3ccccc23)C(=O)O)NC(=O)[C@H]([C@@H](C)O)NC(=O)[C@H](Cc2ccccc2)NC(=O)[C@H]([C@@H](C)CC)NC(=O)[C@H](C(C)C)NC(=O)[C@H](CCCNC(=N)N)NC(=O)[C@H]([C@@H](C)CC)NC(=O)[C@H](Cc2ccccc2)NC(=O)[C@H](CCC(=O)O)NC(=O)[C@H](CCCNC(=N)N)NC(=O)CNC(=O)[C@@H](NC(=O)[C@H](CC(C)C)NC(=O)[C@H](CCCNC(=N)N)NC(=O)[C@@H](NC(=O)CNC(=O)[C@H](Cc2ccc(O)cc2)NC(=O)[C@@H]2CCCN2C(=O)[C@H](C)NC(=O)[C@H](C)NC(=O)[C@H](CCCNC(=N)N)N[C@@H](Cc2c[nH]c3ccccc23)C(N)=O)C(C)C)CSSC[C@@H](C(=O)O)NC(=O)[C@H](CC(C)C)NC(=O)[C@H](CO)NC(=O)[C@H](CO)NC1=O` gave a Ki of 191 nM. Further, the results for the EC50 in assay [2] and in assay [3] were 14.5 nM and 15.8 nM, respectively.
